Experimental data from ChEMBL document CHEMBL2417469, “Synthesis of novel analogs of 2-pyrazoline obtained from [(7-chloroquinolin-4-yl)amino]chalcones and hydrazine as potential antitumor and antimalarial agents” (Eur J Med Chem, 2013).

Key:
LOX IMVI = assay: Cytotoxicity against human LOXIMVI cells after 48 hrs by SRB assay; format: functional
Procedure, shortened: (§1)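 NCI 60-cell-line screen. Cells preincubated 24 h at 37 °C, 5% CO2; time-zero plates TCA-fixed. Compounds dissolved in DMSO and tested at five concentrations (100, 10, 1.0, 0.1, 0.01 µM) for 48 h continuous exposure. Adherent cells fixed with cold TCA (10% final), then SRB stained; absorbance at 515 nm. GI50, TGI and LC50 calculated from growth relative to time-zero and untreated controls.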

SN12C = assay: Cytotoxicity against human SN12C cells after 48 hrs by SRB assay; format: functional; procedure, shortened: as §1
HT-29 = assay: Cytotoxicity against human HT-29 cells after 48 hrs by SRB assay; format: functional; details: HT-29, 48 h; procedure, shortened: as §1
SW-620 = assay: Cytotoxicity against human SW620 cells after 48 hrs by SRB assay; format: functional; details: SW-620, 48 h
Procedure, shortened: (§2)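 NCI 60-cell screen. Cells grew 24 h (37 °C, 5% CO2) before compound was added. Compounds were in DMSO and diluted in medium with gentamicin, then tested at five levels (100, 10, 1.0, 0.1, 0.01 µM) with 48 h continuous exposure. Adherent cells were fixed with TCA (10% final) and stained with 0.4% SRB, absorbance read at 515 nm. A time-zero plate was included. LC50 is the concentration giving 50% loss of protein relative to time zero.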

SNB-19 = assay: Cytotoxicity against human SNB19 cells after 48 hrs by SRB assay; format: functional; details: SNB-19, 48 h; procedure, shortened: as §2
HOP-62 = assay: Cytotoxicity against human HOP62 cells after 48 hrs by SRB assay; format: functional; details: HOP-62, 48 h; procedure, shortened: as §1
HCC 2998 = assay: Cytotoxicity against human HCC2998 cells after 48 hrs by SRB assay; format: functional; details: HCC 2998, 48 h; procedure, shortened: as §1
KM12 = assay: Cytotoxicity against human KM12 cells after 48 hrs by SRB assay; format: functional; details: KM12, 48 h; procedure, shortened: as §1
T47D = assay: Cytotoxicity against human T47D cells after 48 hrs by SRB assay; format: functional; procedure, shortened: as §2
UACC-62 = assay: Cytotoxicity against human UACC62 cells after 48 hrs by SRB assay; format: functional; details: UACC-62, 48 h; for CC50: read-out: LC50 (the source's name); procedure, shortened: as §2
HOP-92 = assay: Cytotoxicity against human HOP92 cells after 48 hrs by SRB assay; format: functional; details: HOP-92, 48 h; procedure, shortened: as §1
SK-MEL-28 = assay: Cytotoxicity against human SK-MEL-28 cells after 48 hrs by SRB assay; format: functional; details: SK-MEL-28, 48 h; for CC50: read-out: LC50 (the source's name); procedure, shortened: as §1
CAKI-1 = assay: Cytotoxicity against human Caki1 cells after 48 hrs by SRB assay; format: functional; details: CAKI-1, 48 h; procedure, shortened: as §1
NCI-H226 = assay: Cytotoxicity against human NCI-H226 cells after 48 hrs by SRB assay; format: functional; details: NCI-H226, 48 h; procedure, shortened: as §1
K562 = assay: Cytotoxicity against human K562 cells after 48 hrs by SRB assay; format: functional; details: K562, 48 h; procedure, shortened: as §1
SK-MEL-2 = assay: Cytotoxicity against human SK-MEL-2 cells after 48 hrs by SRB assay; format: functional; details: SK-MEL-2, 48 h; procedure, shortened: as §1
OVCAR-8 = assay: Cytotoxicity against human OVCAR8 cells after 48 hrs by SRB assay; format: functional; details: OVCAR-8, 48 h; procedure, shortened: as §1
SF-268 = assay: Cytotoxicity against human SF268 cells after 48 hrs by SRB assay; format: functional; details: SF-268, 48 h; procedure, shortened: as §1
A549 = assay: Cytotoxicity against human A549/ATCC cells after 48 hrs by SRB assay; format: functional; details: A549, 48 h; for CC50: read-out: LC50 (the source's name); procedure, shortened: as §1
UACC-257 = assay: Cytotoxicity against human UACC257 cells after 48 hrs by SRB assay; format: functional; details: UACC-257, 48 h; procedure, shortened: as §2
[1] = Cytotoxicity against human EKVX cells after 48 hrs by SRB assay; format: functional; procedure, shortened: as §1
COLO 205 = assay: Cytotoxicity against human COLO205 cells after 48 hrs by SRB assay; format: functional; details: COLO 205, 48 h; procedure, shortened: as §1
RXF 393 = assay: Cytotoxicity against human RXF393 cells after 48 hrs by SRB assay; format: functional; details: RXF 393, 48 h; procedure, shortened: as §1
IGROV-1 = assay: Cytotoxicity against human IGROV1 cells after 48 hrs by SRB assay; format: functional; details: IGROV-1, 48 h; procedure, shortened: as §1
RPMI-8226 = assay: Cytotoxicity against human RPMI8226 cells after 48 hrs by SRB assay; format: functional; details: RPMI-8226, 48 h; procedure, shortened: as §1
[2] = Toxicity in RBC (unknown origin) assessed as hemolysis after 48 hrs at 20 to 80 ug/ml by spectrophotometry; format: cell-based, Erythrocyte; details: red blood cells (RBC); read-out: Activity
Procedure, shortened: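 Red blood cells at 5% hematocrit in RPMI 1640 exposed to 20, 40 and 80 µg/mL for 48 h at 37 °C; free hemoglobin read spectrophotometrically at 542 nm.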

O=CN1N=C(c2cccc(Nc3ccnc4cc(Cl)ccc34)c2)CC1c1ccc(Cl)cc1 (stereo not given)
GI50 (LOX IMVI): 1.56 µM | LC50 (LOX IMVI): 50.4 µM | GI50 (SN12C): 3.86 µM | LC50 (50% net cell kill relative to time zero) (SN12C): > 100 µM | GI50 (HT-29): 0.48 µM | LC50 (HT-29): > 100 µM | GI50 (SW-620): 0.56 µM | LC50 (SW-620): > 100 µM | GI50 (SNB-19): 3.48 µM | LC50 (SNB-19): > 100 µM | GI50 (HOP-62): 1.91 µM | LC50 (50% lethal concentration) (HOP-62): > 100 µM | GI50 (HCC 2998): 3.36 µM | LC50 (HCC 2998): > 100 µM | GI50 (KM12): 0.59 µM | LC50 (concentration killing 50% of cells) (KM12): > 100 µM | GI50 (T47D): 2.63 µM | LC50 (concentration giving 50% cell kill relative to time zero) (T47D): > 100 µM | GI50 (UACC-62): 1.63 µM | CC50 (UACC-62): > 100 µM | GI50 (HOP-92): 0.65 µM | LC50 (concentration killing 50% of cells) (HOP-92): > 100 µM | GI50 (SK-MEL-28): 5.63 µM | CC50 (SK-MEL-28): > 100 µM | GI50 (CAKI-1): 0.95 µM | LC50 (CAKI-1): > 100 µM | GI50 (NCI-H226): > 100 µM | LC50 (50% lethal concentration) (NCI-H226): > 100 µM | GI50 (K562): 0.41 µM | LC50 (concentration killing 50% of cells) (K562): > 100 µM | GI50 (SK-MEL-2): 2.05 µM | LC50 (SK-MEL-2): > 100 µM | GI50 (OVCAR-8): 3.8 µM | LC50 (50% net cell kill) (OVCAR-8): > 100 µM | GI50 (SF-268): 4.37 µM | LC50 (SF-268): > 100 µM | GI50 (A549): 0.94 µM | CC50 (A549): > 100 µM | LC50 (UACC-257): > 100 µM | GI50 [1]: > 100 µM | LC50 [1]: > 100 µM | GI50 (COLO 205): 1.39 µM | LC50 (COLO 205): > 100 µM | GI50 (RXF 393): 3.08 µM | LC50 (concentration killing 50% of cells) (RXF 393): > 100 µM | GI50 (IGROV-1): 0.76 µM | LC50 (concentration killing 50% of cells relative to time zero) (IGROV-1): > 100 µM | GI50 (RPMI-8226): 2.45 µM | LC50 (concentration killing 50% of cells) (RPMI-8226): > 100 µM

COc1cc(C2CC(c3cccc(Nc4ccnc5cc(Cl)ccc45)c3)=NN2C=O)cc(OC)c1OC (stereo not given)
GI50 (LOX IMVI): 0.71 µM | LC50 (LOX IMVI): > 100 µM | GI50 (SN12C): 0.78 µM | LC50 (50% net cell kill relative to time zero) (SN12C): > 100 µM | GI50 (HT-29): 0.4 µM | LC50 (HT-29): 4.99 µM | GI50 (SW-620): 0.47 µM | LC50 (SW-620): > 100 µM | GI50 (SNB-19): 3.42 µM | LC50 (SNB-19): > 100 µM | GI50 (HOP-62): 1.12 µM | LC50 (50% lethal concentration) (HOP-62): 66.5 µM | GI50 (HCC 2998): 2.16 µM | LC50 (HCC 2998): > 100 µM | GI50 (KM12): 0.5 µM | LC50 (concentration killing 50% of cells) (KM12): > 100 µM | hemolysis at 48 h [2]: 3.4% | GI50 (T47D): 0.65 µM | LC50 (concentration giving 50% cell kill relative to time zero) (T47D): 69.3 µM | GI50 (UACC-62): 0.72 µM | CC50 (UACC-62): 84 µM | GI50 (HOP-92): 2.75 µM | LC50 (concentration killing 50% of cells) (HOP-92): > 100 µM | GI50 (SK-MEL-28): 1.02 µM | CC50 (SK-MEL-28): 97.1 µM | GI50 (CAKI-1): 0.55 µM | LC50 (CAKI-1): 12.1 µM | GI50 (NCI-H226): 2.2 µM | LC50 (50% lethal concentration) (NCI-H226): > 100 µM | GI50 (K562): 0.43 µM | LC50 (concentration killing 50% of cells) (K562): > 100 µM | GI50 (SK-MEL-2): 0.73 µM | LC50 (SK-MEL-2): 50.1 µM | GI50 (OVCAR-8): 2.06 µM | LC50 (50% net cell kill) (OVCAR-8): > 100 µM | GI50 (SF-268): 2.55 µM | LC50 (SF-268): > 100 µM | GI50 (A549): 0.66 µM | CC50 (A549): > 100 µM | GI50 (UACC-257): 1.4 µM | LC50 (UACC-257): > 100 µM | GI50 [1]: 0.98 µM | LC50 [1]: > 100 µM | GI50 (COLO 205): 0.64 µM | LC50 (COLO 205): > 100 µM | GI50 (RXF 393): 1.54 µM | LC50 (concentration killing 50% of cells) (RXF 393): 73.4 µM | GI50 (IGROV-1): 3.29 µM | LC50 (concentration killing 50% of cells relative to time zero) (IGROV-1): > 100 µM | GI50 (RPMI-8226): 8.83 µM | LC50 (concentration killing 50% of cells) (RPMI-8226): > 100 µM
